We go through eleven molecules from ChEMBL document CHEMBL4433206, “Novel Lysine-Based Thioureas as Mechanism-Based Inhibitors of Sirtuin 2 (SIRT2) with Anticancer Activity in a Colorectal Cancer Murine Model” (J Med Chem, 2019).

Data set [1] addresses T1, NAD-dependent protein deacetylase sirtuin-2 (Homo sapiens) (UniProt Q8IXJ6).
T1 sequence (whole entry): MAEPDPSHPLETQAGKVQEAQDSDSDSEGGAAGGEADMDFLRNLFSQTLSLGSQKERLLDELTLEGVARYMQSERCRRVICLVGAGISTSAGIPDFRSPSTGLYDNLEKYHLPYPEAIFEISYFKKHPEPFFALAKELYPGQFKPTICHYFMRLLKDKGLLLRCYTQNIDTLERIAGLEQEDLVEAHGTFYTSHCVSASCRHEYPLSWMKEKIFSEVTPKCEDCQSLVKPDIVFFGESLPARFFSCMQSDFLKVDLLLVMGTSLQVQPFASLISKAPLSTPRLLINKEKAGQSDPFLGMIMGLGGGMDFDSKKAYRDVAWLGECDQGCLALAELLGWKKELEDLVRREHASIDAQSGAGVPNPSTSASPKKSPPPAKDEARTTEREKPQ
In words: Inhibition of SIRT2 in human HCT116 cells assessed as increase in alpha-tubulin acetylation at 25 uM incubated for 6 hrs by DAPI staining-based laser scanning confocal microscopic analysis. In kind it is cell-based. Put shortly:
(§1)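 HCT116 cells were seeded at 400 000 on poly-D-lysine-coated glass-bottom dishes and grown 24 h. Cells were treated with DMSO or inhibitor for 6 h at 37 °C, fixed in ice-cold methanol, and blocked in TBS/0.1% Triton X-100/5% BSA. They were stained with anti-acetyl α-tubulin (1:100, overnight, 4 °C), then Cy3 anti-mouse, and mounted with DAPI. Imaging was by confocal microscopy.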

Data set [2] concerns the target T2, NAD-dependent protein deacetylase sirtuin-1 (Homo sapiens) (UniProt Q96EB6).
T2 sequence (whole entry): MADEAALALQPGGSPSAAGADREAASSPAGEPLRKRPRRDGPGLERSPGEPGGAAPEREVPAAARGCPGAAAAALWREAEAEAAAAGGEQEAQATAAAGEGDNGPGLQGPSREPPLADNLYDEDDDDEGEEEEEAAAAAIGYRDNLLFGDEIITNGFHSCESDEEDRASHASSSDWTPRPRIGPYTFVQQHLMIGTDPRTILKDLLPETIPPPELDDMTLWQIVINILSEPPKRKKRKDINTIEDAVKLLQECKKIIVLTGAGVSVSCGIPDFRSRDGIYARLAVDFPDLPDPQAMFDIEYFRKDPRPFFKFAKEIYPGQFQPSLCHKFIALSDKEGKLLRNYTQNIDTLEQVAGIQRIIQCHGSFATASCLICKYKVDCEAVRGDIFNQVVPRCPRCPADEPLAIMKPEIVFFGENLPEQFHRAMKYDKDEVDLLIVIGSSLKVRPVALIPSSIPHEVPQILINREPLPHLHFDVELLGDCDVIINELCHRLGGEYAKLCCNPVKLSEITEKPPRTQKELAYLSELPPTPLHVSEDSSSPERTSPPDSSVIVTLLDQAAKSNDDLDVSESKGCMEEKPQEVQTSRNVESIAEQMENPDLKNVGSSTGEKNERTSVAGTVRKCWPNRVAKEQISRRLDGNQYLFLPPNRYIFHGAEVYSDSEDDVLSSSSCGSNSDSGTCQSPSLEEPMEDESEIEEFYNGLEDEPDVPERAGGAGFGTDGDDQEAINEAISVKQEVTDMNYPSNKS
In words: Inhibition of SIRT1 in human HCT116 cells assessed as increase in acetylated p53 K382 level at 25 uM after 6 hrs by Western blot analysis. It counts as cell-based.

Data set [3] has as its target T3, NAD-dependent protein deacetylase sirtuin-2 (Homo sapiens, UniProt Q8IXJ6).
T3 sequence (Q8IXJ6 whole entry): T1 sequence (whole entry)
In words: Inhibition of recombinant human N-terminal His6-tagged/SUMO-fused SIRT2 (38 to 356 residues) expressed in Escherichia coli BL21 assessed as reduction in deacetylase activity using acetylated H3K9 as substrate preincubated for 15 mins followed by substrate addition and measured after 6 mins by UV-HPLC analysis.

Data set [4] has as its target T1, NAD-dependent protein deacetylase sirtuin-2 (Homo sapiens). Briefly: Inhibition of SIRT2 in human HCT116 cells assessed as increase in alpha-tubulin acetylation at 50 uM incubated for 6 hrs by DAPI staining-based laser scanning confocal microscopic analysis. It counts as cell-based. Put shortly:
as §1

Data set [5] deals with T4, NAD-dependent protein deacetylase sirtuin-1 (Homo sapiens, UniProt Q96EB6).
T4 sequence (Q96EB6 whole entry): T2 sequence (whole entry)
Briefly: Inhibition of human SIRT1 deacetylase activity using acetylated H3K9 as substrate preincubated for 15 mins followed by substrate addition and measured after 3 mins by UV-HPLC analysis.

The target of data set [6] is T2, NAD-dependent protein deacetylase sirtuin-1 (Homo sapiens). In words: Inhibition of SIRT1 in Trichostatin A treated human HCT116 cells assessed as increase in acetylated p53 K382 level after 6 hrs by Western blot analysis. Put shortly:
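HCT116 cells were seeded at 400 000 per well, grown 24 h, then cotreated with 400 nM TSA and inhibitor (25 μM, or 10–50 μM) for 6 h at 37 °C. Cells were lysed in 4% SDS buffer, pH 7.4. 50 μg of lysate was resolved by 12% SDS-PAGE and blotted for acetyl-p53 K382 antibody, with β-actin as loading control. Detection was by ECL.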

Data set [7] is filed under the species Homo sapiens. In words: Selectivity ratio of IC50 for human SIRT1 to IC50 for recombinant human N-terminal His6-tagged/SUMO-fused SIRT2 (38 to 356 residues) expressed in Escherichia coli BL21. Put shortly: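 Purified human sirtuin (SIRT1 0.05 μM, SIRT2 0.2 μM) in 20 mM Tris, 1 mM NAD⁺, 1 mM DTT, pH 8.0 was preincubated with inhibitor (0.002–417 μM, duplicate, DMSO control) for 15 min at 37 °C. Acetyl-H3K9 peptide (10 μM) was then added, and the reaction ran at 37 °C (SIRT1 3 min, SIRT2 6 min; 10–18% conversion). It was quenched with HCl/acetic acid and analysed by reverse-phase HPLC with UV at 215/326 nm.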

Data set [8] concerns the target T5, NAD-dependent protein deacetylase sirtuin-3, mitochondrial (Homo sapiens, UniProt Q9NTG7).
T5 sequence (Q9NTG7 whole entry): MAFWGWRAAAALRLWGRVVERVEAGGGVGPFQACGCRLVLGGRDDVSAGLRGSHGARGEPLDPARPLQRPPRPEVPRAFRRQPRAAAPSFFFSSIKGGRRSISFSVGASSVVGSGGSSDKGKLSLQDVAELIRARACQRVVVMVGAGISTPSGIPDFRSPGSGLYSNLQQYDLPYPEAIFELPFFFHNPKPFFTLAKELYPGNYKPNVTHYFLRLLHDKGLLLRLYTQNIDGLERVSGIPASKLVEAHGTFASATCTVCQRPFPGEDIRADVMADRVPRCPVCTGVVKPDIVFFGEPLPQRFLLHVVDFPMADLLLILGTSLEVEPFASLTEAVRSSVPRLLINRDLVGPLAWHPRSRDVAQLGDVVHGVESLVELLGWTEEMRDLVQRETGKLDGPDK
In words: Inhibition of human SIRT3 assessed as reduction in deacetylase activity using acetylated H3K9 as substrate preincubated for 15 mins followed by substrate addition and measured after 15 mins by UV-HPLC analysis.

A short description of data set [9]: Cytotoxicity against human HME1 cells after 72 hrs by CellTiter-Blue assay. In kind it is cell-based. Put shortly:
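Cells were seeded per well (HCT116 1000; MDA-MB-231, MDA-MB-468, NCI-H23, A549, SW948 2000; MCF7, BxPC-3, HME1 3000) and left 20 h at 37 °C. Inhibitor was added at 1–100 μM final for 72 h at 37 °C. CellTiter-Blue was then added for 4 h, and fluorescence was read at ex 560/em 590 nm.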
A general note: Alamar Blue is a resazurin reagent that responds to reducing activity.

Calls of active or inactive are those of the source. The rule behind the calls is not given here.

As a reminder, the IC50 is the concentration needed to halve the response being measured. Consider `CCCCCCCCCCNC(=S)NCCCC[C@H](NC(=O)OCc1ccccc1)C(=O)Nc1cccc(O)c1`, for which the inhibition entry in data set [1], in data set [2] and in [4] was “Active” in each case. Besides, the figures for the IC50 in data set [3], in data set [5] and in [8] were 36 nM, 450 nM and > 100000 nM, respectively. In addition, in data set [6], the inhibition entry is “Dose-dependent effect”. In addition, in [7], the Ratio IC50 is 12.

On to `CCCCCCCNC(=S)NCCCC[C@H](NC(=O)OCc1ccccc1)C(=O)Nc1ccccc1`, for which the IC50 in data set [3] is 160 nM; in [5], 22000 nM.

For the molecule `CCCCCCNC(=S)NCCCC[C@H](NC(=O)OCc1ccccc1)C(=O)Nc1ccccc1`, the values for the IC50 in data set [3] and in [5] were 640 nM and 30000 nM, respectively.

On to `NC(=O)C1CCCc2c1[nH]c1ccc(Cl)cc21` (configuration not stated), for which, in data set [2], the inhibition entry is “Active”.

Regarding `CCCNC(=S)NCCCC[C@H](NC(=O)OCc1ccccc1)C(=O)Nc1cccc(O)c1`, the inhibition entry in data set [1], in data set [2] and in data set [4] was “inactive” each time. For the same molecule, the IC50 in [3], in [5] and in data set [8] was > 100000 nM each time.

On to `CCCCCCCCNC(=S)NCCCC[C@H](NC(=O)OCc1ccccc1)C(=O)Nc1cccc(O)c1`, for which the IC50 is 120 nM in data set [3], 1000 nM in [5] and > 100000 nM in [8]. Further, the Ratio IC50 in data set [7] worked out at 8.

For `CNC(=S)NCCCC[C@H](NC(=O)OCc1ccccc1)C(=O)Nc1cccc(O)c1`, the IC50 in data set [3], in data set [5] and in data set [8] was > 100000 nM throughout.

For the molecule `CCCCCNC(=S)NCCCC[C@H](NC(=O)OCc1ccccc1)C(=O)Nc1cccc(O)c1`, the inhibition entry in [1], in data set [2] and in [4] was “Active” throughout. For the same molecule, the values for the IC50 in data set [3], in data set [5] and in data set [8] were 1000 nM, 34000 nM and > 100000 nM, respectively. Further, the Ratio IC50 in [7] came to 34.

Consider `CCCCCCCCCCCCNC(=S)NCCCC[C@H](NC(=O)OCc1ccccc1)C(=O)Nc1ccccc1`, for which the concentration for half-maximal inhibition (IC50) was 81 nM in [3], > 200000 nM in data set [5] and > 200000 nM in [8].

In the case of `CCCCCCCCCCCCNC(=S)NCCCC[C@H](NC(=O)OCc1ccccc1)C(=O)Nc1cccc(O)c1`, the values for the half-maximal inhibitory concentration (IC50) in data set [3], in [5] and in data set [8] were 60 nM, 1000 nM and > 100000 nM, respectively. The Ratio IC50 in [7] was found to be 17.

For `CCCCCCCCCCCCCC(=S)NCCCC[C@H](NC(=O)OCc1ccccc1)C(=O)Nc1ccccc1`, in data set [9], the Activity entry was “Non-Toxic”. For the same molecule, the IC50 in [8] is > 100000 nM.
